Test results taken from ChEMBL document CHEMBL1212766, “Dose escalation study of the safety, tolerability, and pharmacokinetics of nemonoxacin (TG-873870), a novel potent broad-spectrum nonfluorinated quinolone, in healthy volunteers” (Antimicrob Agents Chemother, 2010).
Values after ≈ are worked out from the molar mass of the structure shown.

Columns and labels:
Homo sapiens [1] = assay: AUC (0 to infinity) in healthy human at 1000 mg, po administered as single dose; details: in vivo
[2] = Renal clearance in healthy human at 125 mg, po administered as single dose; details: in vivo, read-out: CL_renal (converted)
[3] = Terminal phase elimination half-life in healthy human at 50 […], po administered single dose; assay type: ADME, organism-based; design: route oral; details: in vivo
Method in brief: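 After one fasted oral dose (six healthy subjects per cohort), plasma was sampled from 0.5 to 96 h and assayed by LC-MS/MS (LLOQ 5 ng/ml). λz came from least-squares regression on at least the last three log-concentration points, and t1/2 = 0.693/λz. Values are means (SD).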

Streptococcus pneumoniae [4] = assay: Ratio of fCmax to MIC90 for penicillin-sensitive Streptococcus pneumoniae; assay type: functional
Method in brief: (§1)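 Fasted healthy adults got a single oral 500 mg dose with 240 ml water. Plasma was sampled predose to 96 h and assayed by LC-MS/MS (5–5,000 ng/ml). Cmax was read from individual profiles, and AUC0-∞ came from linear trapezoid plus extrapolation. Free fraction was measured by ultrafiltration (30,000 MWCO) of 0.5 and 6 h plasma. Free exposure was divided by the isolate MIC90.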

Homo sapiens [5] = assay: Toxicity in healthy human assessed as occurrence of contact dermatitis at 125 […], po; assay type: organism-based; design: route oral; details: in vivo
Method in brief: (§2)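 Randomized, double-blind, placebo-controlled single ascending oral doses in healthy volunteers (cohorts of 6 active, 2 placebo; 25–1,500 mg). After a 10-h fast, dose given with 240 ml water; fasting continued 4 h. Subjects were confined to 96 h postdose. AEs were recorded throughout dosing and at follow-up, reported as number and percentage of subjects with events per treatment.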

Homo sapiens [6] = assay: Toxicity in healthy human assessed as occurrence of nausea at 250 […], po; assay type: organism-based; design: route oral; details: in vivo
Homo sapiens [7] = assay: Toxicity in healthy human assessed as occurrence of abdominal pain at 500 […], po; assay type: organism-based, Abdomen; design: route oral; details: in vivo
Method in brief: (§3)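 Double-blind, placebo-controlled single ascending oral dose; two placebo and six active subjects per cohort. Adverse events were recorded throughout the dosing period and at follow-up, with confinement to 96 h after dosing. Results are reported as number and percentage of subjects with the event (n/N × 100).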

[8] = Tmax in healthy human at 50 mg, po administered as single dose; details: in vivo
Homo sapiens [9] = assay: Toxicity in healthy human assessed as occurrence of erythema at 50 […], po; assay type: organism-based; design: route oral; details: in vivo
Homo sapiens [10] = assay: Toxicity in healthy human assessed as occurrence of oral hypoesthesia at 250 […], po; assay type: organism-based; design: route oral; details: in vivo
Homo sapiens [11] = assay: Toxicity in healthy human assessed as occurrence of nausea at 125 […], po; assay type: organism-based; design: route oral; details: in vivo
Streptococcus pneumoniae [12] = assay: Antimicrobial activity against penicillin-intermediate Streptococcus pneumoniae; assay type: functional
Streptococcus pneumoniae [13] = assay: Ratio of fCmax to MIC90 for penicillin-intermediate Streptococcus pneumoniae; assay type: functional
Method in brief: as §1

Homo sapiens [14] = assay: Toxicity in healthy human assessed as occurrence of nausea at 500 […], po; assay type: organism-based; design: route oral; details: in vivo
Homo sapiens [15] = assay: Toxicity in healthy human assessed as occurrence of oral hypoesthesia at 1500 […], po; assay type: organism-based; design: route oral; details: in vivo
Homo sapiens [16] = assay: Toxicity in healthy human assessed as occurrence of pruritus at 250 […], po; assay type: organism-based; design: route oral; details: in vivo
Homo sapiens [17] = assay: Toxicity in healthy human assessed as occurrence of abdominal pain at 1500 […], po; assay type: organism-based, Abdomen; design: route oral; details: in vivo
Method in brief: as §3

[18] = Clearance in healthy human assessed as recovery of unchanged drug in urine at 50 […], po administered as single dose; assay type: ADME, organism-based; design: route oral; details: read-out: Recovered in urine
Method in brief: (§4)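 Healthy volunteers, six on drug per cohort, fasted 10 h and given one oral dose with 240 ml water, then fasted 4 h more. Urine was pooled over intervals from 0-2 to 72-96 h and stored at about −70°C. Drug was measured by solid-phase extraction and LC-MS/MS (LLOQ 200 ng/ml), giving the percent of dose recovered unchanged. Values are means (SD).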

Homo sapiens [19] = assay: Toxicity in healthy human assessed as occurrence of contact dermatitis at 1000 […], po; assay type: organism-based; design: route oral; details: in vivo
Method in brief: as §3

Homo sapiens [20] = assay: Toxicity in healthy human assessed as occurrence of ear pain at 125 […], po; assay type: organism-based; design: route oral; details: in vivo
[21] = Cmax in healthy human at 500 mg, po administered as single dose; details: in vivo
[22] = Terminal phase elimination half-life in healthy human at 1500 mg, po administered single dose; details: in vivo
Homo sapiens [23] = assay: Toxicity in healthy human assessed as occurrence of oral hypoesthesia at 50 […], po; assay type: organism-based; design: route oral; details: in vivo
[24] = Clearance in healthy human assessed as recovery of unchanged drug in urine at 250 […], po administered as single dose; assay type: ADME, organism-based; design: route oral; details: read-out: Recovered in urine
Method in brief: as §4

Streptococcus pneumoniae [25] = assay: Antimicrobial activity against Streptococcus pneumoniae; assay type: functional
Homo sapiens [26] = assay: Toxicity in healthy human assessed as occurrence of contact dermatitis at 500 […], po; assay type: organism-based; design: route oral; details: in vivo
[27] = Clearance in healthy human assessed as recovery of unchanged drug in urine at 1500 […], po administered as single dose; assay type: ADME, organism-based; design: route oral; details: read-out: Recovered in urine
Method in brief: as §4

Homo sapiens [28] = assay: Toxicity in healthy human assessed as occurrence of oral hypoesthesia at 25 […], po; assay type: organism-based; design: route oral; details: in vivo
Homo sapiens [29] = assay: Toxicity in healthy human assessed as occurrence of ear pain at 250 […], po; assay type: organism-based; design: route oral; details: in vivo
Staphylococcus aureus = assay: Ratio of fAUC to MIC90 for methicillin-sensitive Staphylococcus aureus; assay type: functional
Method in brief: as §1

Homo sapiens [30] = assay: Toxicity in healthy human assessed as occurrence of ear pain at 50 […], po; assay type: organism-based; design: route oral; details: in vivo
Streptococcus pneumoniae [31] = assay: Ratio of fCmax to MIC90 for penicillin-resistant Streptococcus pneumoniae; assay type: functional
Method in brief: as §1

[32] = Renal clearance in healthy human at 1500 […], po administered as single dose; assay type: ADME, organism-based, Kidney; design: route oral; details: in vivo, read-out: CL_renal (converted)
Method in brief: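 Renal clearance (CL_r) came from noncompartmental analysis of plasma drawn through 96 h and urine collected over fixed intervals to 96 h. Subjects were fasted healthy volunteers, six per dose cohort, given one oral dose with 240 ml water. Plasma and urine were assayed by LC-MS/MS after solid-phase extraction, with urine LLOQ 200 ng/ml. Values are means (SD).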

[33] = Renal clearance in healthy human at 250 mg, po administered as single dose; details: in vivo, read-out: CL_renal (converted)
Homo sapiens [34] = assay: Clearance in healthy human at 1500 mg, po administered as single dose; details: in vivo
Homo sapiens [35] = assay: AUC (0 to infinity) in healthy human at 50 mg/kg, po administered as single dose; assay type: ADME, organism-based, Plasma; design: time infinity, route oral; details: in vivo
Homo sapiens [36] = assay: Toxicity in healthy human assessed as occurrence of pruritus at 1500 […], po; assay type: organism-based; design: route oral; details: in vivo
Homo sapiens [37] = assay: Terminal volume of distribution in healthy human at 1000 mg, po administered as single dose; details: in vivo
Homo sapiens [38] = assay: Toxicity in healthy human assessed as occurrence of contact dermatitis at 50 […], po; assay type: organism-based; design: route oral; details: in vivo
Method in brief: as §2

Streptococcus pneumoniae [39] = assay: Antimicrobial activity against penicillin-sensitive Streptococcus pneumoniae; assay type: functional
Homo sapiens [40] = assay: Toxicity in healthy human assessed as occurrence of pustular rashes at 1000 […], po; assay type: organism-based; design: route oral; details: in vivo

With `COc1c(N2C[C@@H](C)C[C@H](N)C2)ccc2c(=O)c(C(=O)O)cn(C3CC3)c12` [NEMONOXACIN] as the compound, how does the AUC (Homo sapiens [1]) read?
The AUC was 63310 ng·h/mL.

What about the CL renal [2] of the same compound?
Its CL renal is 1.33 mL/min/kg.

And the half-life [3]?
Its half-life is 8.49 h.

And the Ratio (Streptococcus pneumoniae [4])?
Its Ratio is 191.

And the Activity (Homo sapiens [5])?
The Activity was 33%.

What about the Activity (Homo sapiens [6]) of the same compound?
The Activity was 0%.

What about the Activity (Homo sapiens [7]) of the same compound?
The Activity was 0%.

What about the Tmax [8] of the same compound?
The Tmax was 1.08 h.

And the Activity (Homo sapiens [9])?
The Activity was 0%.

And the Activity (Homo sapiens [10])?
Its Activity is 0%.

And the Activity (Homo sapiens [11])?
The Activity was 0%.

And the MIC90 (Streptococcus pneumoniae [12])?
Its MIC90 is 0.015 µg/mL (≈ 0.0404 µM).

What about the Ratio (Streptococcus pneumoniae [13]) of the same compound?
Its Ratio is 191.

And the Activity (Homo sapiens [14])?
The Activity was 0%.

And the Activity (Homo sapiens [15])?
The Activity was 0%.

What about the Activity (Homo sapiens [16]) of the same compound?
Its Activity is 0%.

And the Activity (Homo sapiens [17])?
Its Activity is 17%.

What about the dose excreted [18] of the same compound?
Its dose excreted is 51.1%.

And the Activity (Homo sapiens [19])?
The Activity was 0%.

What about the Activity (Homo sapiens [20]) of the same compound?
Its Activity is 0%.

What about the Cmax [21] of the same compound?
The Cmax was 3410 ng/mL.

What about the half-life [22] of the same compound?
The half-life was 13 h.

And the Activity (Homo sapiens [23])?
The Activity was 0%.

And the dose excreted [24]?
Its dose excreted is 44.9%.

And the MIC90 (Streptococcus pneumoniae [25])?
Its MIC90 is 0.015 µg/mL (≈ 0.0404 µM).

What about the Activity (Homo sapiens [26]) of the same compound?
The Activity was 0%.

And the dose excreted [27]?
The dose excreted was 37.6%.

What about the Activity (Homo sapiens [28]) of the same compound?
Its Activity is 0%.

And the Activity (Homo sapiens [29])?
Its Activity is 0%.

And the Ratio (Staphylococcus aureus)?
Its Ratio is 227.

What about the Activity (Homo sapiens [30]) of the same compound?
The Activity was 0%.

And the Ratio (Streptococcus pneumoniae [31])?
Its Ratio is 95.

What about the CL renal [32] of the same compound?
The CL renal was 1.15 mL/min/kg.

What about the CL renal [33] of the same compound?
Its CL renal is 1.83 mL/min/kg.

What about the CL (Homo sapiens [34]) of the same compound?
Its CL is 3 mL/min/kg.

And the AUC (Homo sapiens [35])?
The AUC was 2990 ng·h/mL.

What about the Activity (Homo sapiens [36]) of the same compound?
The Activity was 50%.

And the Vbeta (Homo sapiens [37])?
The Vbeta was 5.28 L/kg.

What about the Activity (Homo sapiens [38]) of the same compound?
The Activity was 0%.

What about the MIC90 (Streptococcus pneumoniae [39]) of the same compound?
The MIC90 was 0.015 µg/mL (≈ 0.0404 µM).

What about the Activity (Homo sapiens [40]) of the same compound?
The Activity was 0%.
